From ChEMBL document CHEMBL1146123, “Kinesin spindle protein (KSP) inhibitors. Part 2: the design, synthesis, and characterization of 2,4-diaryl-2,5-dihydropyrrole inhibitors of the mitotic kinesin KSP” (Bioorg Med Chem Lett, 2006) come the findings set out here.

In general, IC50 refers to the concentration that gives 50% inhibition. The EC50 is the midpoint of the concentration-response curve. The term solubility denotes the dissolved amount per volume that the medium holds. A word on the clearance: it is a measure of how efficiently the substance is removed, as volume per time. One may read the half-life as the time needed for the level to fall by half in the phase considered.

Data set [1] addresses T1, Kinesin-like protein KIF11 (Homo sapiens, UniProt P52732).
T1 sequence (P52732 whole entry): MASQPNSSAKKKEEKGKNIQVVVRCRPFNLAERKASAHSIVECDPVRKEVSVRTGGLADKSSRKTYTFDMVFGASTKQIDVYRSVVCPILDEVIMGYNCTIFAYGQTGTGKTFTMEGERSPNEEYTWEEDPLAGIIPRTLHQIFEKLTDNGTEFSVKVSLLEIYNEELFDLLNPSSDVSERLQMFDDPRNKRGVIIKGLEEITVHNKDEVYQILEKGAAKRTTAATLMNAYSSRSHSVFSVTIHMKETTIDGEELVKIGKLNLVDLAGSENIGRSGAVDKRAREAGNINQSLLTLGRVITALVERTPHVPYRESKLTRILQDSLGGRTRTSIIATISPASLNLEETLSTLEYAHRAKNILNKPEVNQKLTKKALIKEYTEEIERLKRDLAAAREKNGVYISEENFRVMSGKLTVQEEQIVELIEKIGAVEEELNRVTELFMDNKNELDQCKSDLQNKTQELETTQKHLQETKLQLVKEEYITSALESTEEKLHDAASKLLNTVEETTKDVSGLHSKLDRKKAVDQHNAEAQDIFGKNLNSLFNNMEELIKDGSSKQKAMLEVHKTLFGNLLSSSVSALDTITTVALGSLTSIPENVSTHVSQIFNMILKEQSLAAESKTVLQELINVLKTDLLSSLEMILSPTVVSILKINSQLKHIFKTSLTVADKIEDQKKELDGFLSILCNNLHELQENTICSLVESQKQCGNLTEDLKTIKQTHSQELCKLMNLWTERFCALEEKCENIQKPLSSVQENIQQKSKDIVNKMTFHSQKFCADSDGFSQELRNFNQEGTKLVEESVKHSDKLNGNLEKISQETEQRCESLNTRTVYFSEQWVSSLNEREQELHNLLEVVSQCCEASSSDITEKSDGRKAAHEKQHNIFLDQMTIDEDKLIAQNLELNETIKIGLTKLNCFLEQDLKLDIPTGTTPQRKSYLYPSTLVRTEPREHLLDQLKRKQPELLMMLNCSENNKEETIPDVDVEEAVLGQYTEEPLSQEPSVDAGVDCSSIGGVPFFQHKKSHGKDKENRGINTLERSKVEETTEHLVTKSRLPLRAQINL
The data set is described as follows: Inhibition of KSP.

Another data set deals with A2780. The data set is described as follows: Mitotic arrest in A2780 cells. It is filed as functional, cell-based. The following applies: Homo sapiens. The method in brief:
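Mitosis-specific nucleolin phosphorylation read-out. Total nucleolin is captured on streptavidin paramagnetic beads carrying biotinylated anti-nucleolin antibody 4E2, and detected by electrochemiluminescence of a Tris-bipyridyl label. Cells were treated for 16 h with a 7-point, half-log dilution series. EC50 is the average of at least two independent determinations.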

The target of data set [2] is Voltage-gated inwardly rectifying potassium channel KCNH2 (Homo sapiens, UniProt Q12809). The data set is described as follows: Inhibitory activity against human hERG receptor expressed in HEK cells. In general terms: hERG is a cardiac potassium channel; its block is linked to QT prolongation.
A short description of data set [3]: Aqueous solubility at pH 5. It is filed as physicochemical. The following applies: aqueous solution.
The nature of data set [4]: Plasma clearance in rat at 1 mg/kg, iv. It is filed as ADME, organism-based. Also noted: dose 1 mg/kg, route intravenous. The gist of the method: (§1)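 Single intravenous dose; rats at 1.0 mg/kg (n = 4), dogs at 0.4 mg/kg (n = 4), monkeys at 0.4 mg/kg (n = 3). Plasma clearance (mL/min/kg), steady-state volume of distribution (Vdss, L/kg) and half-life (h) taken from the plasma concentration profile.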

Data set [5] in a line: Volume distribution in rat at 1 mg/kg, iv. Also noted: dose 1 mg/kg, route intravenous. The note with it: in vivo, read-out: Vdss. It is filed as ADME, organism-based. The method in brief: as §1
Data set [6] can be described thus: Half life in rat at 1 mg/kg, iv. It is filed as ADME, organism-based. More on the design: dose 1 mg/kg, route intravenous. The note with it: in vivo. The method in brief:
as §1

A short description of data set [7]: Plasma clearance in dog at 0.4 mg/kg, iv. The class given is ADME, organism-based, Canis lupus familiaris. Also noted: dose 0.4 mg/kg, route intravenous. The method in brief:
as §1

Data set [8] is described as follows: Volume distribution in dog at 0.4 mg/kg, iv. Also noted: dose 0.4 mg/kg, route intravenous. The class given is ADME, organism-based, Canis lupus familiaris. The following applies: in vivo, read-out: Vdss. The method in brief: as §1
Data set [9] can be described thus: Half life in dog at 0.4 mg/kg, iv. It is filed as ADME, organism-based, Canis lupus familiaris. More on the design: dose 0.4 mg/kg, route intravenous. The following applies: in vivo. The method in brief: as §1
The nature of data set [10]: Plasma clearance in monkey at 0.4 mg/kg, iv. The class given is ADME, organism-based, Macaca mulatta. More on the design: dose 0.4 mg/kg, route intravenous. The following applies: rhesus monkey. The method in brief: as §1
Data set [11] in a line: Volume distribution in monkey at 0.4 mg/kg, iv. It is filed as ADME, organism-based, Macaca mulatta. The note with it: rhesus monkey, in vivo, read-out: Vdss. Also noted: dose 0.4 mg/kg, route intravenous. The gist of the method: as §1
The nature of data set [12]: Half life in monkey at 0.4 mg/kg, iv. It is filed as ADME, organism-based, Macaca mulatta. More on the design: dose 0.4 mg/kg, route intravenous. The note with it: rhesus monkey, in vivo. The method in brief:
as §1

Sequence of Voltage-gated inwardly rectifying potassium channel KCNH2 (Q12809 whole entry): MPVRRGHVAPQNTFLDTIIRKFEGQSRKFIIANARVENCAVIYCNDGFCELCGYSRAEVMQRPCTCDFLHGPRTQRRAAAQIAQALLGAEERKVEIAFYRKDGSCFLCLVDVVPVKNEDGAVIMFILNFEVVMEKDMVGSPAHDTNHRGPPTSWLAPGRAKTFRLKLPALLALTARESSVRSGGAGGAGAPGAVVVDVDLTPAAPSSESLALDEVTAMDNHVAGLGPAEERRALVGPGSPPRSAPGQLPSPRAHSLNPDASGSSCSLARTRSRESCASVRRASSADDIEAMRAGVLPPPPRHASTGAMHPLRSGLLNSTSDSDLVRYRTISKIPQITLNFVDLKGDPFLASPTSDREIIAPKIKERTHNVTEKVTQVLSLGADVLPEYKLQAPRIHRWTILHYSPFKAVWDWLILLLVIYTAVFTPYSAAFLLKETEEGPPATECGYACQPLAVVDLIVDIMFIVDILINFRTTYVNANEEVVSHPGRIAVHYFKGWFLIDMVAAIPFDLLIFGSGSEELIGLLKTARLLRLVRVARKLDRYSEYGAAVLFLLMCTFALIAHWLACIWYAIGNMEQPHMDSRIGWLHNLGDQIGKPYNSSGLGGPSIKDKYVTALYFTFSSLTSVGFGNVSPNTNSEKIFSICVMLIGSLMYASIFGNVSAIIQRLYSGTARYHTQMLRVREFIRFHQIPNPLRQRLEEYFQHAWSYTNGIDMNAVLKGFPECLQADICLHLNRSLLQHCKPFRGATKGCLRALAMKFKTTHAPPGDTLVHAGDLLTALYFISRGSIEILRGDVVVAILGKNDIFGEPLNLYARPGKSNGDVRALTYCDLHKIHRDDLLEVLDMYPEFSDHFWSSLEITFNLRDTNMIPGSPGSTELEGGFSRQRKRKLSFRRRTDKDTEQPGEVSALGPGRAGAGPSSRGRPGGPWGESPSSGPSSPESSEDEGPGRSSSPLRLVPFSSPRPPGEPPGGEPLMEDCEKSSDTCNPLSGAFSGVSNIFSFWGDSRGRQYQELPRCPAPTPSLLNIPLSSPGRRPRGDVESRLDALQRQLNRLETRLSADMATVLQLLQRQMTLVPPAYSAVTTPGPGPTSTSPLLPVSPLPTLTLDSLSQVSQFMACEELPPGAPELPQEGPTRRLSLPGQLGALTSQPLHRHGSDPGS

The compound `CC(C)(C)[C@H](NC(=O)OCCO)C(=O)N1CC(c2cc(F)ccc2F)=C[C@H]1c1ccccc1` returned an IC50 in data set [1] of 7.4 nM. The compound further showed an EC50 in the data set with A2780 of 13 nM.
In data set [1], `CC(C)(C)C(=O)N1N=C(c2cc(F)ccc2F)CC1c1ccccc1` (racemic) came in with an IC50 of 113 nM.
As to `CC(C)(C)[C@H](N)C(=O)N1CC(c2cc(F)ccc2F)=C[C@H]1c1ccccc1`, the IC50 in data set [1] is 2.7 nM. In addition, the EC50 in the data set on A2780 was 7.1 nM.
Take `CC(C)[C@@H](N)C(=O)N1CC(c2cc(F)ccc2F)=C[C@H]1c1ccccc1`: the IC50 in [1] was found to be 3100 nM.
For `CC(C)[C@H](N)C(=O)N1CC(c2cc(F)ccc2F)=C[C@H]1c1ccccc1`, the IC50 in data set [1] is 3.6 nM. In the data set on A2780, this compound yielded an EC50 of 12 nM.
As for `CC(C)(C)C(=O)N1CC(c2cc(F)ccc2F)=CC1c1ccccc1` (racemic), the IC50 in data set [1] is 85 nM.
As to `O=C([C@@H](O)C1CC1)N1CC(c2cc(F)ccc2F)=C[C@H]1c1ccccc1`, the IC50 amounted to 11 nM in data set [1] and 11000 nM in data set [2]. The compound also gave an EC50 in the data set on A2780 of 20 nM.
Regarding `CC(=O)N1CCC(N(C)C(=O)N2CC(c3cc(F)ccc3F)=C[C@H]2c2ccccc2)CC1`, 50 nM corresponded to half-maximal inhibition in data set [1] (IC50). This compound also displayed an EC50 in the data set with A2780 of 69 nM.
`CC(C)(CN)C(=O)N1CC(c2cc(F)ccc2F)=C[C@H]1c1ccccc1`: 5.2 nM corresponded to half-maximal inhibition in [1] (IC50). Also, the EC50 with A2780 came to 11 nM.
Consider `N[C@H](C(=O)N1CC(c2cc(F)ccc2F)=C[C@H]1c1ccccc1)C1CC1`, for which the EC50 in the data set on A2780 came out at 8.6 nM. The same compound returned a solubility in [3] of over 10000 µg/mL. Moreover, the clearance in [4] was found to be 40 mL/min/kg; in data set [7] it was 23 mL/min/kg; in data set [10] it was 21 mL/min/kg. The Vd in data set [5] came to 4.4 L/kg; in [8], 3.8 L/kg; in data set [11], 7.4 L/kg. For the same compound, the half-life in data set [6] was 1.4 h; in [9] it was 2.3 h; in data set [12], 4.5 h.
In the case of `CN(C)C(=O)N1CC(c2cc(F)ccc2F)=C[C@@H]1c1ccccc1`, the IC50 in [1] is over 50000 nM.
Consider `CN(CCCN)C(=O)N1CC(c2cc(F)ccc2F)=C[C@H]1c1ccccc1`, for which the IC50 in [1] worked out at 16 nM. Further, the EC50 in the data set on A2780 amounted to 44 nM.
With `CN(C(=O)N1CC(c2cc(F)ccc2F)=C[C@H]1c1ccccc1)C1CCNCC1`, the EC50 with A2780 was 6.8 nM. Also, the solubility in data set [3] was over 10000 µg/mL.
In data set [1], `CC(=O)N1CC(c2cc(F)ccc2F)=CC1c1ccccc1` (racemic) yielded an IC50 of 4000 nM.
